A selection: hits, their analogues and other compounds. The true share with any hit is near 3.4%.
MEKK2 mut-MEK5 = MEK5 binding signal on mutant MEKK2 PB1, primary screen, biochemical, multiplex bead flow cytometry, Alexa488-MEK5; 290,000 compounds, 0.35% hits; percent response, % at 10 µM; Alexa488-MEK5 binding to MEKK2 mutant; in the data active = percent response above about 24%, passing the limit was not always enough
VIM-2 inh = VIM-2 metallo-beta-lactamase inhibitors, primary screen, biochemical, epi-absorbance readout, Pseudomonas aeruginosa enzyme; purified VIM-2, nitrocefin hydrolysis, epi-absorbance fluorescence; inhibition, % at 5.6 µM; 290,000 compounds, 0.89% hits; AID 1527, 2009;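 active = inhibition above the mean of all tested compounds plus 3 SD, cutoff set per screening run, cut at about 7.5% in these data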;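 also: red hydrolysis product quenches plate fluorescence so inhibitors raise well fluorescence; 0% = enzyme with DMSO and 100% = DMSO without enzyme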
MEKK3 PB1 HTS = modulators of MEKK3-MEK5 PB1 binding, primary screen, biochemical, wildtype MEKK3, multiplex bead flow cytometry, Alexa488-MEK5; Mitogen-activated protein kinase kinase kinase 3 (Homo sapiens), Q99759; bead-based flow cytometry, Alexa488-MEK5 binding to MEKK3; actives lie on both sides; 0 = blocked by unlabeled MEK5, 100 = vehicle; binding response (% of control), % at 10 µM; 290,000 compounds, 1.4% hits; AID 1529, 2009;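 active = binding response more than 3 SD above or below the average of its plate-row segment, actives on both sides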;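 also: Alexa488 bead fluorescence after subtracting the streptavidin-only scavenger bead signal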
Target sequence (Q99759 whole entry, looked up): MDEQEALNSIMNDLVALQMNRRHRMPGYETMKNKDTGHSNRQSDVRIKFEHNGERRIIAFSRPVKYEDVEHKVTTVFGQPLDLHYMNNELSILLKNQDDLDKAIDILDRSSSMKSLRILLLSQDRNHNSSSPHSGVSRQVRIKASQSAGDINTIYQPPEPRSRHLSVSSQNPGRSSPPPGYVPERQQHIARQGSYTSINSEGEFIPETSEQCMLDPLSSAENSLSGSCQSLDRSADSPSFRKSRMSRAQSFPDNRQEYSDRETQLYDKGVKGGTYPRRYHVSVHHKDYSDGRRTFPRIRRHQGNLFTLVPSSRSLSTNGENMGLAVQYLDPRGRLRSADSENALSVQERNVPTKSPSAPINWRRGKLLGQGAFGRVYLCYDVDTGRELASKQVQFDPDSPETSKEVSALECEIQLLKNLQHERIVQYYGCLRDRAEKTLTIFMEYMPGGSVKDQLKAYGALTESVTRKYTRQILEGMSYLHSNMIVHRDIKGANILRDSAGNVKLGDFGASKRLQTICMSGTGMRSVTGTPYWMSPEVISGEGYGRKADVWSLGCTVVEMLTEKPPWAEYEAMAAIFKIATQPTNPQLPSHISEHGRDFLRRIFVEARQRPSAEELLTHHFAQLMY
MEKK2 WT-MEK5 = modulators of MEK5 binding to wildtype MEKK2, primary screen, biochemical, multiplex bead flow cytometry, Alexa488-MEK5; AID 1531, 2009; binding response (% of control), % at 10 µM; Alexa488-MEK5 binding to MEKK2 WT; actives lie on both sides; 290,000 compounds, 1.1% hits; in the data active = binding response below about 67% or above about 130%
IMP-1 inh = IMP-1 metallo-beta-lactamase inhibitors, primary screen, biochemical, epi-absorbance readout, Pseudomonas aeruginosa enzyme; AID 1556, 2009; metallo-beta-lactamase IMP-1 (Pseudomonas aeruginosa); inhibition, % at 5.6 µM; purified IMP-1, nitrocefin hydrolysis, epi-absorbance fluorescence; 290,000 compounds, 0.45% hits;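 active = inhibition above the mean plus 3 SD of all compounds in the same screening run, cut at about 4.5% in these data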;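 also: 0% = IMP-1 with DMSO and 100% = DMSO wells lacking enzyme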
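Test system: recombinant IMP-1 enzyme, purified / Medium: HEPES buffer pH 7.1 with ZnSO4 and Brij 35 / Doses: single dose, 5.6 µM / Times: 25 °C, 15 min preincubation, 25 min reaction / Detection: Epi-absorbance via hydrolysed-nitrocefin quenching of white-plate fluorescence, 480/530 nm, EDTA stop / Evaluation: percent inhibition from optical density relative to buffer-blank wells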
MEKK2wt confirm = modulators of MEK5 binding to wildtype MEKK2, confirmation, biochemical, single concentration, multiplex bead flow cytometry; shares compounds with MEKK3 PB1 HTS; Alexa488-MEK5 binding to MEKK2 WT; actives lie on both sides; binding response (% of control), % at 10 µM; 5,900 compounds, 2.4% hits; AID 1892, 2009; in the data active = binding response below about 16% or above about 210%; inactive = in between
MEKK2mut confirm = mutant MEKK2 PB1-MEK5 binding signal retest – biochemical, single concentration, multiplex bead flow cytometry, confirmation; 5,900 compounds, 2% hits; shares compounds with MEKK3 PB1 HTS; AID 1893, 2009; Alexa488-MEK5 binding to MEKK2 mutant; percent response, % at 10 µM; in the data active = percent response mostly above about 71%, no sharp cut-off; inactive = mostly below about 38%;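 also: higher means compound restores mutant binding toward wildtype level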
MEKK3 confirm = MEKK3 wild-type PB1 binding to MEK5, inhibitors, confirmation, biochemical, bead multiplex flow cytometry, single concentration, wildtype; Alexa488-MEK5 binding to MEKK3; stronger effect = lower value; 5,900 compounds, 1.8% hits; shares compounds with MEKK3 PB1 HTS; binding response (% of control), % at 10 µM;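 active = binding response below 72% of control, or above a set upper limit, though filed actives all read lower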;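 also: 100% = DMSO only wells and 0% = binding blocked by excess unlabeled MEK5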
Active calls of the source: *; nt = no result shown; [ ] = dose if it differs, or a comment.

SMILES	MEKK2 mut-MEK5	VIM-2 inh	MEKK3 PB1 HTS	MEKK2 WT-MEK5	IMP-1 inh	MEKK2wt confirm	MEKK2mut confirm	MEKK3 confirm
COc1ccc(Nc2nc(C)c3ccccc3n2)cc1	16	-2	117	140*	-3	105	-1	103
O=C(NC1=NCCS1)c1cc(-c2cccc(Br)c2)nc2ccccc12	11	-2	148*	115	-1	110	7	100
Cc1ccc(-c2ccc(SCC(=O)c3ccccc3)nn2)cc1	13	-3	95	63*[inhibitor]	-4	98	0	101
O=C(N/N=C/c1c(O)n(-c2ccc(Cl)cn2)c(=O)c2ccccc12)c1ccncc1	0	-4	135*	107	-4	100	1	104
COc1ccc2c(c1)c(/C=N/Nc1nc3ccccc3[nH]1)c(C)n2C	51*	-4	103	164*	-2	165	41	107
O=C(COC(=O)CCc1c[nH]c2ccccc12)NCc1ccc(Cl)cc1	-1	6	2.0*[inhibitor]	2.0*[inhibitor]	-3	101	-3	102
COc1cc(NC(=O)CSc2nc(C)cc(C)n2)cc(OC)c1OC	-3	3	99	100	0	nt	nt	nt
Cc1ccc(/C=N/N(C)C2=NS(=O)(=O)c3ccccc32)cc1	8	5	104	106	-2	nt	nt	nt
COCCCN1C(=O)C(=O)/C(=C(/O)c2ccccc2)C1c1ccc(N(C)C)cc1 (configuration not stated)	223*	2	102	152*	-3	97	-3	97
COc1cc(C(CCN2CCCC(C)C2)c2c(OC)cc(OC)c3c(-c4ccccc4)cc(=O)oc23)cc(OC)c1OC (configuration not stated)	20	nt	108	138*	nt	121	10	105
Cc1ccc(N2CCN(CC(O)COc3cccc4ccccc34)CC2)cc1 (configuration not stated)	7	0	105	105	-1	nt	nt	nt
Cc1nn(CC(=O)N2CCN(c3ccccn3)CC2)c(=O)c2cc3sccc3n12	-1	2	102	101	-1	nt	nt	nt
Cc1ccc(S(=O)(=O)n2nc(OC(=O)C3CCCCC3)cc2N)cc1	9	3	114	109	0	nt	nt	nt
CCOC(=O)C(CCCOc1ccc(C)cc1)C(=O)OCC	4	-3	102	103	-4	nt	nt	nt
CCN(CC)CCN1C(=O)c2oc3ccccc3c(=O)c2C1c1ccc(C)cc1 (configuration not stated)	4	-4	99	103	-1	nt	nt	nt
c1ccc2c(c1)nnn1c3ccccc3nc21	-3	3	101	97	-2	nt	nt	nt
COc1ccc(CCn2nc(C)c([N+](=O)[O-])c2C)cc1	8	0	102	108	-2	nt	nt	nt
CCc1nnc2n1N=C(c1ccc([N+](=O)[O-])cc1)CS2	-15	5	90	88	-2	nt	nt	nt
CN(Cc1ccccn1)Cc1cn(Cc2ccccc2)nc1-c1ccc2c(c1)OCO2	42	-4	107	196*	0	106	4	101
CC(=O)c1ccc(N2CCN(C(=S)NCc3ccco3)CC2)cc1	-16	3	46*[inhibitor]	53	-2	93	-27	92
Cn1c(=O)c2c(nc(N3CCOCC3)n2CCCNC2=NCCCCC2)n(C)c1=O	2	4	101	103	-3	nt	nt	nt
CCn1c(CC(=O)Nc2ccc(Cl)c(Cl)c2)nnc1SCc1ccc(Cl)cc1	2	-1	8.0*[inhibitor]	14*[inhibitor]	-1	107	3	106
Cc1oc(-c2ccccc2F)nc1CS(=O)(=O)CC(=O)NCCN1CCCC1	0	0	103	105	0	nt	nt	nt
Cn1nc(-c2ccc(N3CCCCC3)c(NC(=O)c3ccco3)c2)c2ccccc2c1=O	-1	-3	101	89	-5	nt	nt	nt
CNC[C@H](CC1CCCCC1)NC[C@H](Cc1ccccc1)NCCC12CC3CC(CC(C3)C1)C2	70*	2	109	278*	16*	265*	126*	115
SMILES	MEKK2 mut-MEK5	VIM-2 inh	MEKK3 PB1 HTS	MEKK2 WT-MEK5	IMP-1 inh	MEKK2wt confirm	MEKK2mut confirm	MEKK3 confirm
CC(=O)c1ccc(OCCCC(=O)OCc2nnc(-c3ccc(Cl)cc3)o2)cc1	-2	-1	102	99	-2	nt	nt	nt
COc1ccc(Cl)cc1C(=O)NCCCn1ccnc1	0	6	101	102	3	nt	nt	nt
C/C(=C/C(=O)N1CCc2ccccc21)C(=O)O	4	-5	145*	117	-4	98	2	101
Cc1ccc(S(=O)(=O)Oc2ccccc2/C=N/N=C(N)N)cc1	19	-1	115	149*	-2	118	14	102
Nc1nonc1C(=O)NCCNCc1c(OCc2ccccc2F)ccc2ccccc12	26*	-2	111	164*	-2	146	19	106
Cn1nc(C(F)(F)F)c(-c2cccc(C(F)(F)F)c2)c1NC(=O)c1nccnc1C(=O)O	-11	0	95	93	-1	nt	nt	nt
CCOC(=O)CSc1nnc2c3ccccc3n(C)c2n1	7	4	101	113	-3	nt	nt	nt
Oc1c(C=Nc2ccccc2)sc2ccccc12	-15	1	92	82	-2	nt	nt	nt
COc1ccc(C2CC(=O)OC3=C2C(=O)CC(C)(C)C3)c(OC)c1 (configuration not stated)	-2	-7	69*[inhibitor]	80	-3	93	1	96
COc1ccc(CN(C)CC(=O)Nc2sc3c(c2C#N)CCC3)cc1OC	-3	-1	88	91	-2	nt	nt	nt
COC(=O)C1=C(C)N(CC2CC2)C(=NCc2cccc(Cl)c2)N[C@H]1c1ccccc1	26*	-1	103	125	-5	132	14	107
COc1ccc(OCCC(=O)N2CCCCC2)cc1	nt	-3	nt	nt	-4	nt	nt	nt
COc1ccc(-c2cc(C)no2)cc1S(=O)(=O)N1CCCN(Cc2ccc(F)cc2)C1	6	-1	102	108	-1	nt	nt	nt
CN1CCN(c2nc(-c3ccccc3)c3cc(Cl)ccc3n2)CC1	6	4	102	131	-4	nt	nt	nt

Screening data from PubChem BioAssay.
